Measurements taken from ChEMBL document CHEMBL1649420, “Identifying chelators for metalloprotein inhibitors using a fragment-based approach” (J Med Chem, 2011).

How the values were obtained:
[1] = molecular target: T1, Polyunsaturated fatty acid 5-lipoxygenase (Homo sapiens) (UniProt P09917); test: Inhibition of human recombinant 5-lipoxygenase at 1 mM after 10 mins by fluorescence assay
T1 sequence (whole entry): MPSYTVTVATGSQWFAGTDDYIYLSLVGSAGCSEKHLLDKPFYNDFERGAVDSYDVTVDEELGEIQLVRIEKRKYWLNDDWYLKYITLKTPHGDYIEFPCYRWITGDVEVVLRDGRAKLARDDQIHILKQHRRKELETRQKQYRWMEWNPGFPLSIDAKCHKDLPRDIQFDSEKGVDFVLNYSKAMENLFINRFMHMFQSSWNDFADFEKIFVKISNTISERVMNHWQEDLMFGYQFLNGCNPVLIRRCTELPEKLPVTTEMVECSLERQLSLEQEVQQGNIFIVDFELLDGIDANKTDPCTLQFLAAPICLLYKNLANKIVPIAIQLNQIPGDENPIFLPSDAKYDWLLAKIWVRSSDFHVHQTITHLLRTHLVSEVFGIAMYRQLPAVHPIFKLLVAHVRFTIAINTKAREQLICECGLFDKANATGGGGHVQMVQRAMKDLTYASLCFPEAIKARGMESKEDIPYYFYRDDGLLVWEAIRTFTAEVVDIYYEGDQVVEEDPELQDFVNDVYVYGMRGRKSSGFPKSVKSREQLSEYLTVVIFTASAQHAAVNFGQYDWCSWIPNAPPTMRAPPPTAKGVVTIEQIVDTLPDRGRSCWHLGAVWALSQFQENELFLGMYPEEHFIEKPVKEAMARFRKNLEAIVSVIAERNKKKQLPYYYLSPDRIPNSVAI

[2] = molecular target: T2, Tyrosinase (Agaricus bisporus) (UniProt O42713); conditions: at 1 mM;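 further: inhibition measured at 10 min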
T2 sequence (whole entry): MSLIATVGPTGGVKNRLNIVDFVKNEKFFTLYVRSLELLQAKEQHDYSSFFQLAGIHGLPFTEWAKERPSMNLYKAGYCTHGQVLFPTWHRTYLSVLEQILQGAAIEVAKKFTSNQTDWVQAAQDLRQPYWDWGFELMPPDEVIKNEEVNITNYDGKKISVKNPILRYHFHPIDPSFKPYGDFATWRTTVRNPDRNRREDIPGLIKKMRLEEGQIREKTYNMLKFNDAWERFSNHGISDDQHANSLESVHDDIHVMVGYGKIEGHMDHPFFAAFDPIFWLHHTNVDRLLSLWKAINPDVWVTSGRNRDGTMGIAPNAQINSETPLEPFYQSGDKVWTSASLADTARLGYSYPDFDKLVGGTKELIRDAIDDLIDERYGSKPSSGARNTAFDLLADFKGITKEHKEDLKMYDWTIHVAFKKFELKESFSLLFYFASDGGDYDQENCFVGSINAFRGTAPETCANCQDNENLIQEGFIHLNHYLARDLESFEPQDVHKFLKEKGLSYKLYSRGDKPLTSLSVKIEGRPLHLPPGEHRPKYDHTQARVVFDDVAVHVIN

[3] = molecular target: T3, Interstitial collagenase (Homo sapiens) (UniProt P03956); conditions: at 1 mM;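 further: recombinant human enzyme, with inhibition measured after 30 min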
T3 sequence (whole entry): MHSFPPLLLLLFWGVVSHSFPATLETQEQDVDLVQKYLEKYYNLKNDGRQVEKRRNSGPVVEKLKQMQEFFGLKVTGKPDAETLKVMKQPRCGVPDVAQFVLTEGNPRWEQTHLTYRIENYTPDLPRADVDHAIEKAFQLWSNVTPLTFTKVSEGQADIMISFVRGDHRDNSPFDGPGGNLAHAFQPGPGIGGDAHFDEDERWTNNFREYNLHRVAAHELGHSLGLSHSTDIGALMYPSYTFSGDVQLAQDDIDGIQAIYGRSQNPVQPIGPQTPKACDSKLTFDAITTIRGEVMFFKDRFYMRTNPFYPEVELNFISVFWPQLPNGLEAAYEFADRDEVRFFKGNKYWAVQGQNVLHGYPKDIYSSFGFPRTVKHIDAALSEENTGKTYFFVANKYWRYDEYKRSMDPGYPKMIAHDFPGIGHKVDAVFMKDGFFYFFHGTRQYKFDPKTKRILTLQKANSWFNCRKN

[4] = molecular target: T4, 72 kDa type IV collagenase (Homo sapiens, UniProt P08253); conditions: at 1 mM
Target sequence in this assay (P08253 110-660 limits assumed): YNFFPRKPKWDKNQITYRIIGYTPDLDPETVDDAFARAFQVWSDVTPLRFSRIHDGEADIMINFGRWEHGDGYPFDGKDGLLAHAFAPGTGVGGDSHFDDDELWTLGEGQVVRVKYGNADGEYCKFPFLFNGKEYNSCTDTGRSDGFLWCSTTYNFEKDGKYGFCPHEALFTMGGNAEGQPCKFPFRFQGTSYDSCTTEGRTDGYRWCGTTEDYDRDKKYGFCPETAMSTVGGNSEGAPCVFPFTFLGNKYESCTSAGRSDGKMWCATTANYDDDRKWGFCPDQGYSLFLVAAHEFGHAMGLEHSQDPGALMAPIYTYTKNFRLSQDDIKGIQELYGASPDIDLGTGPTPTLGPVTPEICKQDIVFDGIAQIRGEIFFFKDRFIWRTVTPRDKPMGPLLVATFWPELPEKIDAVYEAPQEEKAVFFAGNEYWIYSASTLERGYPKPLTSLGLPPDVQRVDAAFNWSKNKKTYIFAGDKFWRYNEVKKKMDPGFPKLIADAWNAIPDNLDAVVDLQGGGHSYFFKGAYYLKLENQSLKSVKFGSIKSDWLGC

[5] = molecular target: Stromelysin-1 (Homo sapiens) (UniProt P08254); conditions: at 1 mM;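 further: recombinant enzyme, inhibition read after a 30 min incubation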
Stromelysin-1 (Homo sapiens), sequence (P08254 100-477 limits assumed): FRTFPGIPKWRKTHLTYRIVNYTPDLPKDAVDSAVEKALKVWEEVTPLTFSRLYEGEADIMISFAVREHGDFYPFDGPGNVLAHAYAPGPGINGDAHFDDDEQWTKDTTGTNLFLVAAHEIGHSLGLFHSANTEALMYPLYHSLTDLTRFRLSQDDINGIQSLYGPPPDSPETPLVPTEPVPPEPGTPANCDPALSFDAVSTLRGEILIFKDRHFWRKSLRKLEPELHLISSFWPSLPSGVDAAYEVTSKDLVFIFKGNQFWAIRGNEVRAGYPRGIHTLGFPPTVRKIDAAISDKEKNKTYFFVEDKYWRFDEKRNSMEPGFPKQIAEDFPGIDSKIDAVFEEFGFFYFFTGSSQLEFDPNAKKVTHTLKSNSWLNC

[6] = molecular target: Neutrophil collagenase (Homo sapiens) (UniProt P22894); conditions: at 1 mM;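 further: recombinant human MMP8 enzyme, percent inhibition read after 30 min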
Neutrophil collagenase (Homo sapiens), sequence (P22894 101-467 limits assumed): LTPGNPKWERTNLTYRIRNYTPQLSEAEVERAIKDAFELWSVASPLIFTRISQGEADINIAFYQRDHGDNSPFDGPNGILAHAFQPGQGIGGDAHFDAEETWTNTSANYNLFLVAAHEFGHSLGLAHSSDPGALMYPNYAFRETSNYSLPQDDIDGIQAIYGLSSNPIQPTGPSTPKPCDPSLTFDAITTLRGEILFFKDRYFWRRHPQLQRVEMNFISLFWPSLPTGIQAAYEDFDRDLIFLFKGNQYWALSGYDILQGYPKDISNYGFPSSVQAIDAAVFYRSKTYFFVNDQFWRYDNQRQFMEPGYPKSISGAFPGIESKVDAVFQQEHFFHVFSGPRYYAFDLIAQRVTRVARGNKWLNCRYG

[7] = molecular target: Matrix metalloproteinase-9 (Homo sapiens) (UniProt P14780); conditions: at 1 mM;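 further: recombinant human MMP9, activity read after 30 min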
Matrix metalloproteinase-9 (Homo sapiens), sequence (P14780 whole entry): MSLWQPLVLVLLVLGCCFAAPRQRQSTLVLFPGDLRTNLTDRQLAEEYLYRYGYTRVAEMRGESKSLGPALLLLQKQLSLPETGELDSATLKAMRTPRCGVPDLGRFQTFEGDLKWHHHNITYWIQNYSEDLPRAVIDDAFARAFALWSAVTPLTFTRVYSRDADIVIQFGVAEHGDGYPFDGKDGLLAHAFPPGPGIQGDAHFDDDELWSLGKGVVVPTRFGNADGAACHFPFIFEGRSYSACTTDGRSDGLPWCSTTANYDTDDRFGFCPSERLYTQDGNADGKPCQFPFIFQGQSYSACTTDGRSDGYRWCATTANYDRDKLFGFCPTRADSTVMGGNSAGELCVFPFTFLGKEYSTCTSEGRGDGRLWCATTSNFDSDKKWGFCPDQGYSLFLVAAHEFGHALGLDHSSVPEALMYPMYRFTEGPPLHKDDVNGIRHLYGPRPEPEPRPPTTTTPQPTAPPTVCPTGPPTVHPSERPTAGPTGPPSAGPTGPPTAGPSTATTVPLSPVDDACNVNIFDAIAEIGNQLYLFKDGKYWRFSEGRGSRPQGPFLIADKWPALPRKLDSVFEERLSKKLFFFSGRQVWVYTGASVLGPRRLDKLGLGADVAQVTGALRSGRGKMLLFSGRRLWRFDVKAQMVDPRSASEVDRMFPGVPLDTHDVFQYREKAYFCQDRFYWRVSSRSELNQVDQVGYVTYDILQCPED

[8] = molecular target: T5, Nitric oxide synthase, inducible (Mus musculus) (UniProt P29477); conditions: at 1 mM;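 further: recombinant enzyme, activity read out colorimetrically after 40 min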
T5 sequence (whole entry): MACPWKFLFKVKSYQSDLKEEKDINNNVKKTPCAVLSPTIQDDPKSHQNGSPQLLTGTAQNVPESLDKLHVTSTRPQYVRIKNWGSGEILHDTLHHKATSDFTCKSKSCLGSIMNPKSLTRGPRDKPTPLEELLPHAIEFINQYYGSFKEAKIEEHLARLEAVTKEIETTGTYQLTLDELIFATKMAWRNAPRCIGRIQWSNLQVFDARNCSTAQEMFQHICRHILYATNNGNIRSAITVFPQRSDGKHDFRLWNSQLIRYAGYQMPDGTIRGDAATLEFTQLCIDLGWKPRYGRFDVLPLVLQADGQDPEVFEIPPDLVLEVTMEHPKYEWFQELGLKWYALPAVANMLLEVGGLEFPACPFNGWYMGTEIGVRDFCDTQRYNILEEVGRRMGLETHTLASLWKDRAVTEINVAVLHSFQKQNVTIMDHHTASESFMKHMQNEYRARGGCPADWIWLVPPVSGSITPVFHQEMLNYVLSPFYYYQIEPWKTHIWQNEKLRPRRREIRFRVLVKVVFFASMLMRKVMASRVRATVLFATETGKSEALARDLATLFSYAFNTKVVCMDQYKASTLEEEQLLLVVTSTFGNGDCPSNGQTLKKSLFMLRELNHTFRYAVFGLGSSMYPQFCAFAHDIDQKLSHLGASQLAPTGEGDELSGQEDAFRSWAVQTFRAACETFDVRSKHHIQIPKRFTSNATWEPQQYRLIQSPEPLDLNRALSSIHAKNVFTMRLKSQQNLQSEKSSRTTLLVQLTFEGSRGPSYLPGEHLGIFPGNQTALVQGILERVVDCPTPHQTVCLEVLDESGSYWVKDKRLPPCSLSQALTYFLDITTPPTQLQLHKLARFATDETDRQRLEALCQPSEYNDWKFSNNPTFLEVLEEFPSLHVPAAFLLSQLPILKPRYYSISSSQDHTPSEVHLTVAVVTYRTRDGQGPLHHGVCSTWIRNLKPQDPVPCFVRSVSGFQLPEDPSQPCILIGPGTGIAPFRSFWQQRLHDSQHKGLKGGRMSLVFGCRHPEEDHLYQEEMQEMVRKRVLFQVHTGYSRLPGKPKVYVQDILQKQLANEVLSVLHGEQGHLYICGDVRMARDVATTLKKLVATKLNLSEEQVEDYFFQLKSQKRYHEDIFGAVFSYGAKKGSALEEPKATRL

[9] = molecular target: T4, 72 kDa type IV collagenase; test: Inhibition of human recombinant MMP2 after 30 mins
Summary of the method: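 Enzyme (1.16 U) preincubated 30 min at 37 °C with fragment in 50 mM HEPES, 10 mM CaCl2, 0.05% Brij-35, pH 7.5. Fluorogenic Mca peptide substrate (4 μM final) then added. Rate of fluorescence increase compared with no-inhibitor control (100%). Single-point 25 μM final for the 8-hydroxyquinoline sublibrary. IC50 fitted to dose-response curves from serial dilutions of DMSO stocks.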
Target sequence in this assay (P08253 whole entry): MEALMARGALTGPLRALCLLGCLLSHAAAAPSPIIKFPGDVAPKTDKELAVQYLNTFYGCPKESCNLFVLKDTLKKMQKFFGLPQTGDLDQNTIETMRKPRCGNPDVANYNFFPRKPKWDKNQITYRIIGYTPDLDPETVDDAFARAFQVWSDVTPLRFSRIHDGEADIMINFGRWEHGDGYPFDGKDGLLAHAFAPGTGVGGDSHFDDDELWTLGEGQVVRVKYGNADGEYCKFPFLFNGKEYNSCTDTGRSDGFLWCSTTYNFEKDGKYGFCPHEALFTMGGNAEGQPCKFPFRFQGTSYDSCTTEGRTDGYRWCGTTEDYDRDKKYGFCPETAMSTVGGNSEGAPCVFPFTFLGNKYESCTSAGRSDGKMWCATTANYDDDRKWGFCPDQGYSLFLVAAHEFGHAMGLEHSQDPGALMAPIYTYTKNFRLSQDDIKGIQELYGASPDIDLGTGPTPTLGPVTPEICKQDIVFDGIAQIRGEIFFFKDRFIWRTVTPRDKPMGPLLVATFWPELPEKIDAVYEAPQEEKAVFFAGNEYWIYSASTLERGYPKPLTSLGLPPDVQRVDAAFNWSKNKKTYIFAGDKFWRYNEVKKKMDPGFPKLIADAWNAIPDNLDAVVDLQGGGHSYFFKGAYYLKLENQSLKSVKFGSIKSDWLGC

[10] = molecular target: T6, Lethal factor (Bacillus anthracis) (UniProt P15917); conditions: at 1 mM
T6 sequence (whole entry): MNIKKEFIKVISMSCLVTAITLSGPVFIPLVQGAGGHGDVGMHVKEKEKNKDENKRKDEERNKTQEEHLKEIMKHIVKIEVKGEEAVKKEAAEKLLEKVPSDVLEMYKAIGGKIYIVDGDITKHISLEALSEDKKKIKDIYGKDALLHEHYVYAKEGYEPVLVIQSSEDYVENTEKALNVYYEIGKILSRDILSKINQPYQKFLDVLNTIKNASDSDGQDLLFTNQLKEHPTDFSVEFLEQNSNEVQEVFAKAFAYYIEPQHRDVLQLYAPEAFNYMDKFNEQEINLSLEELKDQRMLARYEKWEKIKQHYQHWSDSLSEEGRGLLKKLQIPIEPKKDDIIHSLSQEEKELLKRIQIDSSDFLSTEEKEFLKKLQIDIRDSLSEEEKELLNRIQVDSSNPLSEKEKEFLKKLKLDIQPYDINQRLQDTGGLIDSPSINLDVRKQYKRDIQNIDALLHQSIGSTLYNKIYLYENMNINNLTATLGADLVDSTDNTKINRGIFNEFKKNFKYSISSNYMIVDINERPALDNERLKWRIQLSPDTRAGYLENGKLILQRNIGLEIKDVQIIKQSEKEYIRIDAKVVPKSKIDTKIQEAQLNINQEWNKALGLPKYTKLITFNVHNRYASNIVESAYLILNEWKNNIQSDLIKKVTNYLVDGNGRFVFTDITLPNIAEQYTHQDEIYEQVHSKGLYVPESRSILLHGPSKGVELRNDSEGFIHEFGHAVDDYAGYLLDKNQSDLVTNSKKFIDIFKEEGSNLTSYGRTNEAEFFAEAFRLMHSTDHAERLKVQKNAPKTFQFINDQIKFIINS

O=C(O)c1cccc2cccnc12
inhibition [1]: 23% | inhibition [2]: -2% | inhibition [3]: 36% | inhibition [4]: 25% | inhibition [5]: 77% | inhibition [6]: 38% | inhibition [7]: 31% | inhibition [8]: 11%

O=c1[nH]ccc(=S)[nH]1
IC50 [9]: 121 µM

Cc1cccc(C(=O)O)n1
inhibition [1]: 21% | inhibition [2]: 25% | inhibition [10]: 47% | inhibition [3]: -9% | inhibition [5]: 48% | inhibition [6]: 3% | inhibition [7]: -6% | inhibition [8]: 8%

Cc1nc(O)cc(O)n1
inhibition [1]: 62% | inhibition [2]: 12% | inhibition [3]: 14% | inhibition [4]: 2% | inhibition [5]: 22% | inhibition [6]: 14% | inhibition [7]: 4% | inhibition [8]: 1%

O=C(O)c1c(O)cccc1O
inhibition [1]: 38% | inhibition [2]: 95% | inhibition [10]: 15% | inhibition [3]: 0% | inhibition [4]: -6% | inhibition [5]: -4% | inhibition [6]: -5% | inhibition [8]: 17%

O=C(O)c1cccc(O)n1
inhibition [1]: 38% | inhibition [2]: 95% | inhibition [10]: 81% | inhibition [3]: 16% | inhibition [5]: 0% | inhibition [6]: 20% | inhibition [7]: 16% | inhibition [8]: 6%

Cc1ccc(C(=O)O)c(O)c1
inhibition [1]: 17% | inhibition [2]: 97% | inhibition [10]: 11% | inhibition [3]: 8% | inhibition [5]: -1% | inhibition [6]: 16% | inhibition [7]: 10% | inhibition [8]: 15%

O=C(O)c1ccc[nH]1
inhibition [1]: 48% | inhibition [2]: 69% | inhibition [10]: 11% | inhibition [3]: 8% | inhibition [4]: 1% | inhibition [5]: -8% | inhibition [8]: 7%

CCC(C(C)=O)C(C)=O
inhibition [1]: 62% | inhibition [2]: 85% | inhibition [10]: 4% | inhibition [3]: 7% | inhibition [5]: 6% | inhibition [6]: 3% | inhibition [7]: 1% | inhibition [8]: -1%

CC(=O)C(Cl)C(C)=O
inhibition [1]: 52% | inhibition [2]: 86% | inhibition [10]: 9% | inhibition [3]: 11% | inhibition [4]: -9% | inhibition [5]: -6% | inhibition [6]: -7% | inhibition [8]: 80%

O=C(O)c1cccnc1C(=O)O
inhibition [1]: 30% | inhibition [2]: 98% | inhibition [10]: 49% | inhibition [3]: 4% | inhibition [6]: 14% | inhibition [7]: -8% | inhibition [8]: 5%

CC(=O)CC(C)=O
inhibition [1]: 42% | inhibition [2]: 77% | inhibition [10]: 5% | inhibition [3]: 10% | inhibition [4]: -5% | inhibition [5]: -4% | inhibition [6]: -6% | inhibition [8]: -6%

O=C(O)c1nc(Cl)ccc1Cl
inhibition [1]: 27% | inhibition [2]: 96% | inhibition [3]: 12% | inhibition [4]: 0% | inhibition [5]: 0% | inhibition [6]: 18% | inhibition [7]: 18% | inhibition [8]: 20%

Oc1cccnc1O
inhibition [1]: 90% | inhibition [2]: -9% | inhibition [3]: 8% | inhibition [5]: -7% | inhibition [6]: 7% | inhibition [7]: 21% | inhibition [8]: 0%

Oc1ccccc1O
inhibition [1]: 89% | inhibition [10]: 47% | inhibition [3]: 25% | inhibition [4]: 10% | inhibition [5]: 1% | inhibition [6]: 31% | inhibition [7]: 10% | inhibition [8]: 28%

O=c1cc(CO)occ1O
inhibition [1]: 84% | inhibition [10]: 33% | inhibition [3]: 59% | inhibition [4]: 52% | inhibition [5]: 62% | inhibition [6]: 51% | inhibition [7]: 49% | inhibition [8]: -4%
